Measurements reported in ChEMBL document CHEMBL2380310, “Discovery of 7-oxopyrazolo[1,5-a]pyrimidine-6-carboxamides as potent and selective CB(2) cannabinoid receptor inverse agonists” (J Med Chem, 2013).

How the values were obtained:
Cannabinoid receptor 2 [1] = molecular target: T1, Cannabinoid receptor 2 (Homo sapiens, UniProt P34972); assay: Inverse agonist activity at human CB2 receptor expressed in CHO cell membrane assessed as increase in forskolin-stimulated cAMP production at 10 uM by scintillation counting analysis relative to WIN55212-2
Procedure, shortened: (§1)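 Whole hCB₂ CHO cells (1 × 10⁶/assay) in HEPES-buffered saline with glucose, pH 7.4, preincubated 10 min at 37 °C with 0.5 mM Ro 20-1724. Compound at 1 or 10 μM with 1 μM forskolin. Stopped with cold 6% TCA, ether-extracted; cAMP measured by [³H]cAMP competition binding with adrenal binding protein. Expressed as % increase versus WIN 55,212-2 (set −100%); n = 4.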

Cannabinoid receptor 2 [2] = molecular target: T1, Cannabinoid receptor 2; assay: Inverse agonist activity at human CB2 receptor expressed in CHO cell membrane assessed as increase in forskolin-stimulated cAMP production at 1 uM by scintillation counting analysis relative to WIN55212-2; procedure, shortened: as §1
Homo sapiens = organism: Homo sapiens; assay: Selectivity index, ratio of Ki for human CB1 receptor to Ki for human CB2 receptor
Cannabinoid receptor 2 [3] = molecular target: T1, Cannabinoid receptor 2; assay: Displacement of [3H]CP-55940 from human CB2 receptor expressed in CHO cell membrane after 60 mins by scintillation counting analysis; format: cell membranes
Procedure, shortened: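 Human CB₂-expressing CHO cell membranes in 50 mM Tris-HCl, 0.5% BSA, 5 mM MgCl₂, 1 mM EDTA, pH 7.4. Binding of 0.5 nM [³H]CP-55,940 competed with 1 nM–10 μM compound for 60 min at 30 °C, then GF/C filtration and scintillation counting. Ki by Cheng-Prusoff from IC50; mean SEM of n = 4.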

Cannabinoid receptor 1 [4] = molecular target: T2, Cannabinoid receptor 1 (Homo sapiens, UniProt P21554); assay: Displacement of [3H]CP-55940 from human CB1 receptor expressed in CHO cell membrane after 90 mins by scintillation counting analysis; format: cell membranes
Procedure, shortened: (§2)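 Membranes from CHO cells stably expressing human CB₁ (G418-maintained), suspended in 50 mM Tris-HCl, 0.5% BSA, 5 mM MgCl₂, 2.5 mM EDTA, pH 7.4. Displacement of 0.5 nM [³H]CP-55,940 by 1 nM–10 μM compound, 90 min, 30 °C. Filtration on GF/C, scintillation counting. Cheng-Prusoff Ki, LIGAND fitting; mean SEM, n = 4.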

Cannabinoid receptor 1 [5] = molecular target: T2, Cannabinoid receptor 1; assay: Displacement of [3H]CP-55940 from human CB1 receptor expressed in CHO cell membrane at > 10 uM after 90 mins by scintillation counting analysis; format: cell membranes; procedure, shortened: as §2
[6] = molecular target: Cannabinoid receptor 1 (Rattus norvegicus) (UniProt P20272); assay: Displacement of [3H]CP-55940 from Sprague-Dawley rat brain CB1 receptor at > 10 uM after 90 mins by scintillation counting analysis
Procedure, shortened: (§3)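 Competition with [³H]CP-55,940 (1.0 nM stated in rat CB₁ section; 0.5 nM in general protocol) against 1 nM–10 μM compound, 90 min at 30 °C. GF/C filtration, scintillation counting. Ki via Cheng-Prusoff; mean SEM, n = 4.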

Cannabinoid receptor 1 [7] = molecular target: Cannabinoid receptor 1 (Rattus norvegicus, UniProt P20272); assay: Displacement of [3H]CP-55940 from Sprague-Dawley rat brain CB1 receptor after 90 mins by scintillation counting analysis; procedure, shortened: as §3
Cannabinoid receptor 2 [8] = molecular target: T3, Cannabinoid receptor 2 (Rattus norvegicus, UniProt Q9QZN9); assay: Displacement of [3H]CP-55940 from Sprague-Dawley rat spleen CB2 receptor after 60 mins by scintillation counting analysis
T3 sequence (Q9QZN9 whole entry): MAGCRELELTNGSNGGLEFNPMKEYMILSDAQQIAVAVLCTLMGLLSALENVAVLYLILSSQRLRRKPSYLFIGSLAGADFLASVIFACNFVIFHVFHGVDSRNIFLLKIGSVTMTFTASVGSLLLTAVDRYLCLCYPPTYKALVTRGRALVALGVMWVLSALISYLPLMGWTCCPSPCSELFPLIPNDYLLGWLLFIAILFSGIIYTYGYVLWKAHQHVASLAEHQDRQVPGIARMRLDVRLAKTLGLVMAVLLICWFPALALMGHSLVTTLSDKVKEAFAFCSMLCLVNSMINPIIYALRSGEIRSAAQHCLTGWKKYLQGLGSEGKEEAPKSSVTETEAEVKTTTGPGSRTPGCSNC
Procedure, shortened: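 Competed against 0.5 nM [³H]CP-55,940 using 1 nM–10 μM compound for 60 min at 30 °C. Bound ligand collected on GF/C filters and counted. Ki from IC50 by Cheng-Prusoff; mean SEM of n = 4.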

Sequence of Cannabinoid receptor 1 (Rattus norvegicus) (P20272 whole entry): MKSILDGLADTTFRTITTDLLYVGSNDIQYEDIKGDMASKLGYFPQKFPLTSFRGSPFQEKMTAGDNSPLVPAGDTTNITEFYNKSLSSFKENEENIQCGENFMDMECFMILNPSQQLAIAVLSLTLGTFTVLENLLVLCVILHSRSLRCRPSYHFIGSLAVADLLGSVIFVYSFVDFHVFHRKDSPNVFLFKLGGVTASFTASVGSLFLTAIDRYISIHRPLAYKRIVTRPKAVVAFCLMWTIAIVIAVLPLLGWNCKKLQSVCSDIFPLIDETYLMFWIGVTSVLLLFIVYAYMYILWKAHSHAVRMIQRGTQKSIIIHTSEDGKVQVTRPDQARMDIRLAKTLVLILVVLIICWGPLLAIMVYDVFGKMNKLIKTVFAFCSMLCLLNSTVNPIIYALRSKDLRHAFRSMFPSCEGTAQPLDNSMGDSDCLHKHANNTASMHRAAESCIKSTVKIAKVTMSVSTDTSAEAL
Sequence of Cannabinoid receptor 1 (Rattus norvegicus, UniProt P20272) (P20272 whole entry): as above
T1 sequence (P34972 whole entry): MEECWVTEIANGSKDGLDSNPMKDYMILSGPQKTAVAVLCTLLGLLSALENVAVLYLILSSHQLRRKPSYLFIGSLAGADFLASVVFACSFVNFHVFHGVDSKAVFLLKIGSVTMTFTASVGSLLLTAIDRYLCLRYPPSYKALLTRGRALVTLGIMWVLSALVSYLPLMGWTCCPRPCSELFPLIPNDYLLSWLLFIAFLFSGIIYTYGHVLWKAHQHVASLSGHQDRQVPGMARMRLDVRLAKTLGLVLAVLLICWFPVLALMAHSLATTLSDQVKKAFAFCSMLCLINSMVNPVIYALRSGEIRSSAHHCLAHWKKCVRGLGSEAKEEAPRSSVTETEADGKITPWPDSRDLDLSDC
T2 sequence (P21554 whole entry): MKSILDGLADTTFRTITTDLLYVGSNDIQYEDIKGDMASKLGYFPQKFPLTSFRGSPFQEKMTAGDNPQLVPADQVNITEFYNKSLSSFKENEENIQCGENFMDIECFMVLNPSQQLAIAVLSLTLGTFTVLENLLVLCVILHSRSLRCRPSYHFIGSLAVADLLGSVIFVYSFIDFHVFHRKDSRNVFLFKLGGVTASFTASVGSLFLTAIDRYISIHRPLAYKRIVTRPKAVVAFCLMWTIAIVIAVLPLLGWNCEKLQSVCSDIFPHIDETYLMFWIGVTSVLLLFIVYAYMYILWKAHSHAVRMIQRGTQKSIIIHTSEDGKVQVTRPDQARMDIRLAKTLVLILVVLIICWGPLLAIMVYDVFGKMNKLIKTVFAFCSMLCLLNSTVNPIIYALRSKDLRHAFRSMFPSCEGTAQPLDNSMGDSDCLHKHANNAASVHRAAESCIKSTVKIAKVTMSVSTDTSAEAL

SMILES	Activity (Cannabinoid receptor 2 [1]) [%]	Activity (Cannabinoid receptor 2 [2]) [%]	Ratio Ki (Homo sapiens)	Ki (Cannabinoid receptor 2 [3]) [nM]	Ki (Cannabinoid receptor 1 [4]) [nM]	Activity (Cannabinoid receptor 1 [5]) [%]	Activity [6] [%]	Ki (Cannabinoid receptor 1 [7]) [nM]	Ki (Cannabinoid receptor 2 [8]) [nM]
CCCCCn1cc(C(=O)NC2CCCCCC2)c(=O)n2nc(-c3ccco3)cc12	88	42	> 1520	6.57	> 10000	16	20	> 10000	7.23
CCCCCn1cc(C(=O)NC2CCCCC2)c(=O)n2nc(CC)cc12	146	121	40	10.4	420			480	11.5
CCCCCn1cc(C(=O)NC23CC4CC(CC(C4)C2)C3)c(=O)n2nc(-c3cc(C)cs3)cc12	97	71	> 666	15	> 10000	13	15	> 10000	18
CCCCCn1cc(C(=O)NC2CCCCCC2)c(=O)n2nc(-c3ccc(Cl)cc3Cl)cc12	77	61	> 270	37	> 10000	39	49	> 10000	40
CCCCCn1cc(C(=O)NC2CCCCCC2)c(=O)n2nc(CC)cc12	159	137	38	5.22	200			220	5.63
CCCCCn1cc(C(=O)NC2CCCCCC2)c(=O)n2nc(-c3ccccc3)cc12	134	103	27	31	825			900	35
CCCCCn1cc(C(=O)NC2CCCCCC2)c(=O)n2nc(-c3ccc(C)cc3)cc12	107	81	> 970	10.3	> 10000	39	49	> 10000	13.2
CCCCCn1cc(C(=O)NC23CC4CC(CC(C4)C2)C3)c(=O)n2nc(-c3ccc(C)cc3)cc12	168	138	> 2930	3.41	> 10000	38	45	> 10000	3.82
CCCCCn1cc(C(=O)NC23CC4CC(CC(C4)C2)C3)c(=O)n2nc(-c3c(Cl)cccc3Cl)cc12	62	38	> 102	98	> 10000	21	18	> 10000	110
CCCCCn1cc(C(=O)NC2CCCCCC2)c(=O)n2nc(-c3ccccc3Cl)cc12	69	53	> 970	10.3	> 10000	35	42	> 10000	12.3
CCCCCn1cc(C(=O)NC23CC4CC(CC(C4)C2)C3)c(=O)n2nc(-c3cccs3)cc12	102	89	> 1600	6.24	> 10000	26	22	> 10000	7.52
CCCCCn1cc(C(=O)NC23CC4CC(CC(C4)C2)C3)c(=O)n2nc(-c3ccoc3)cc12	92	56	> 990	10.1	> 10000	19	17	> 10000	12.4
CCCCCn1cc(C(=O)NC2CCCCC2)c(=O)n2nc(-c3ccco3)cc12	103	73	> 1050	9.52	> 10000	21	30	> 10000	10.4
CCCCCn1cc(C(=O)NC2CCCCCC2)c(=O)n2nc(-c3ccccc3C)cc12	125	107	> 1120	8.93	> 10000	34	45	> 10000	9.53
CCCCCn1cc(C(=O)NC23CC4CC(CC(C4)C2)C3)c(=O)n2nc(-c3ccc(Cl)cc3Cl)cc12	112	87	> 333	30	> 10000	37	40	> 10000	35
CCCCCn1cc(C(=O)NC23CC4CC(CC(C4)C2)C3)c(=O)n2nc(-c3ccccc3Cl)cc12	136	114	> 1610	6.21	> 10000	41	48	> 10000	6.32
CCCCCn1cc(C(=O)NC23CC4CC(CC(C4)C2)C3)c(=O)n2nc(C)c(-c3ccccc3)c12	51	34	> 55	181	> 10000	15	15	> 10000	214
CCCCCn1cc(C(=O)NC2CCCCC2)c(=O)n2nc(-c3ccc(Cl)cc3Cl)cc12	65	45	> 192	52	> 10000	38	47	> 10000	60
CCCCCn1cc(C(=O)NC2CCCCC2)c(=O)n2nc(C)cc12	54	42	58	22	1280			1580	26
CCCCCn1cc(C(=O)NCc2ccccc2)c(=O)n2nc(C)cc12	52	38	9.2	358	3290			3690	428
CCCCCn1cc(C(=O)NC2CCCCCC2)c(=O)n2nc(C)cc12	63	44	51	10.3	527			642	12.4
CCCCCn1cc(C(=O)NC23CC4CC(CC(C4)C2)C3)c(=O)n2nc(C)cc12	75	56	88	12.7	1120			1460	15.3
CCCCCn1cc(C(=O)NC23CC4CC(CC(C4)C2)C3)c(=O)n2nc(C(C)(C)C)cc12	189	114	124	4.95	612			675	5.54
CCCCCn1cc(C(=O)NC2CCCCC2)c(=O)n2nc(-c3ccccc3)cc12	123	92	17	42	702			750	50
CCCCCn1cc(C(=O)NC2CCC(C)CC2)c(=O)n2nc(C)cc12 (configuration not stated)	67	48	23	106	2430			2600	120
CCCCCn1cc(C(=O)NC2CCCCC2)c(=O)n2nc(C(C)(C)C)cc12	115	85	55	12.3	675			720	14.2
